In the EternaBench riboswitch data:

Tested on: MS2 coat protein
Experiment: apparent Kd, MS2 coat protein; higher = weaker binding; RNA-MaP array; FMN 200 µM where present
Outline: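 Two titrations, one without ligand and one with constant ligand, were run with SNAP-549-labelled MS2 coat protein from 0.7 or 1.5 nM, doubling to 3 µM. The targets were designs transcribed by stalled E. coli RNA polymerase on Illumina sequencing-chip clusters, in 100 mM Tris-HCl pH 7.5, 80 mM KCl, 4 mM MgCl2, BSA, DTT, yeast tRNA and Tween-20. The apparent Kd is the median of filtered per-cluster binding-curve fits, with green signal normalised to red-channel RNA signal and control-cluster median Fmax.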

[1] = designed as: OFF switch for flavin mononucleotide, no ligand
[2] = ligand present: flavin mononucleotide, designed as: OFF switch for flavin mononucleotide
[3] = designed as: ON switch for flavin mononucleotide, no ligand
[4] = ligand present: flavin mononucleotide, designed as: ON switch for flavin mononucleotide

| Sequence | apparent Kd [1] [nM] | apparent Kd [2] [nM] | apparent Kd [3] [nM] | apparent Kd [4] [nM] |
| --- | --- | --- | --- | --- |
| CGUGUUGACGAAGGAUAUGGAUACAUGAGGAUCACCCAUGUAUAUUUUGUGAUCAAGUUUAAGAUCCAGAAGGUCGUUGACACG | 77.6 | 131 |  |  |
| GCCAUCGCAUGAGGAUAUGCUCGGGUUUCCCGAGCAGAAGGCAUGUAAUAAGACAUGAGGAUCACCCAUGUAGUUAAGAUGGCA |  |  | 7.48 | 5.3 |
| UUUUAACAUGAGGAUCACCCAUGUGAGGAUAUCGAAAUUUAUAUUUAUAUUAAUAAUACGAGAAGGCACAUUUU | 63 | 87 |  |  |
| AGUGUCAUCGAGAAGGCCUCAACAUGAGGAUCACCCAUGUUGUAAUAUGGGAGGAUAUCGAUGAUACAGCUACGUUUCGUAGCA |  |  | 20.7 | 5.79 |
| CACACAUGUGGAGGAUAUGUAGUUAACAUAAGCGCAGAAGGCCACAUGAGGAUCACCCAUGUCCGGCAUUAGCCGAUGUUGAUC | 108 | 397 |  |  |
| AAAUUCUGAGGAUAUCGAUGUUUGUACAUGAGGAUCACCCAUGUCCUUUUUAUUUUUUCUCGAGAAGGCAGUGUAU | 38.1 | 35.3 |  |  |
| CGUCCUUAGUGAGGAUAUCAGAAACUACGGAAAUGAGAAGGCACAUGAGGAUCACCCAUGUAAAUAACGGCCGGUCUUGGCAGC | 7.27 | 15.2 |  |  |
| AGCAUGUUUACAUGAGGAUCACCCAUGUUUAUUUAGGAUUUCAGAAGGUACAAUUUGUGUUAGAGUAAGGAUAUGAUAUAUGCG |  |  | 12 | 8.48 |
| UACAUGAGGAUCACCCAUGUUAACAUGGAGUUGUUAUAUCUGAGAAGGGUAAUAUUACAUUAAGUACAGGAUAUCAAUGAUGUU | 45.2 | 18.4 |  |  |
| UGAUAGGACAGAGGAUAUGCCGAUAGGAUCUACUAUCGAAGAAUCCUCACAUGAGGAUCACCCAUGUAGAAGGCUGUCCUAUCC | 8.68 | 39.5 |  |  |
| UAUGUAUUCGUAGGAUAUCCGUUAAAACCGUGUGGAGAAGGACGAACAUGAGGAUCACCCAUGUAUCAUGGUGUAGACAAUUUU | 170 | 460 |  |  |
| UAGUGCGUUAGAGGAUAUUCAAGGUGAAAAAAAAAUACAUGAGGAUCACCCAUGUAAAAACAUGAGGAGAAGGCUGAUGUGCUA |  |  | 38.6 | 27.6 |
| UCAUAUAUACAAGGAUAUCAAUGAUUUGUAGAUCCUACAUGAGGAUCACCCAUGUUUUUAUAUUUUGAGAAGGUGUAGUGUCUU |  |  | 178 | 352 |
| UGGUACAUGGGAGGAUAUCCUCAAGAGACAUGAGGAUCACCCAUGUAUUAUAUGCCUCAUGGCAUGGAGAAGGCCCAUGUACCU |  |  | 179 | 153 |
| CGUUGUUAAGGAUAUGGACUCUUGAACAUGAGGAUCACCCAUGUGCGCGUGGUCUAAAUACCAGAAGGUGGCCGCC | 31.7 | 29.3 |  |  |
| GCCAGGAUGUGAGGAUAUGCUGAGGAUAACUCAGCAGAAGGCACAUGAGGAUCACCCAUGUAAACCUAUAAUAAAUACCCUGGC | 12.1 | 24.4 |  |  |
| GAUUAACAUGAGGAUCACCCAUGUCGUAUUAUGGGAGGAUAUACGUGGACCGUAGUCCGCGUAGAAGGCCUAAUUG |  |  | 93.8 | 28.7 |
| GAGCGCUGUCGAGAGGAUAUGCGGUGAUGGACAUGAGGAUCACCCAUGUUAGCGAUAGCAUUACGGUAGAAGGCUCUACAGCUGC |  |  | 33.4 | 15.4 |
| ACUUAUAGAGGAUAUACAGAAUAUUACAUGAGGAUCACCCAUGUUCUUCAAUGUAUAUUUGUAGAAGGCUAAGGAA | 50.6 | 249 |  |  |
| AGCUAGUCAGGAUAUACGAACAUGUCAUUAGACGUGAAGGGACAUGAGGAUCACCCAUGUAGAAGGGACUAGCA | 40 | 134 |  |  |
| CGCAAGUCAGGAUAUUCGACUGGUCCAUCUGUGGAUCAGUAGGAGAAGGGACAUGAGGAUCACCCAUGUUUGUU | 30.7 | 46.9 |  |  |
| AAAGAGCGAGGAUAUACGUAUCGGUGCGGCCCGCCGAUGUGACAUGAGGAUCACCCAUGUAGAAGGCGCAGAAA | 26.2 | 33 |  |  |
| GGGUUUGGAGGAUAUACAAUCCCGGGCCGAAAGGUUUGGGUACAUGAGGAUCACCCAUGUAGAAGGCCGGGCCC | 19.2 | 27.3 |  |  |
| UGUCGGAGCAGAGGAUAUUACAUGAGGAUCACCCAUGUAUGAACCAAUAGCUGGAACCAGCAAUGUAAGAAGGCUGCUCCGACA | 14.2 | 160 |  |  |
| ACAUGAGGAUCACCCAUGUUUUCAUGGAUUAUUAUUCUUUGAUAGGAUAUGUUAGUUAAGUAUUUACAGAAGGAUCAUUACCAA | 22.6 | 16.1 |  |  |
| UGACUAAAUGAAGGAUAUCUAAGCAUAAACCUGAGAGAAGGUCAUUUUUACAUGAGGAUCACCCAUGUUGUGAUUAAUGGGUCA | 88.7 | 137 |  |  |
| UUGGACGUCGUAGGAUAUGUAGGAUAUUCCUACAUGAGGAUCACCCAUGUUGACAUGGAAGAAGGACAUAAGGACGAUGUCCAU |  |  | 27.4 | 4.15 |
